Test results published in ChEMBL document CHEMBL1150966, “New iridoids from the medicinal plant Barleria prionitis with potent activity against respiratory syncytial virus” (J Nat Prod, 1998).
≈ marks a conversion by molar mass, not a printed value. Calls of active or inactive are those of the source. No cut-off for these calls is given here.

What was measured:
[1] = system: Respiratory syncytial virus; test: Antiviral activity against respiratory syncytial virus A2 in human Hep2 cells assessed as inhibition of virus-induced cytopathic effect; type: functional, organism-based; conditions: HEp-2
Method in brief: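 Cell-based viral cytopathic effect (CPE) assay with RSV strain A2 in Hep-2 cells. Antiviral activity is expressed in µg/mL as the 50% effective concentration (EC50).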

[2] = Cytotoxicity against human Hep2 cells; type: cell-based, HEp-2; conditions: for IC50: Homo sapiens, HEp-2
Method in brief: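 Cytotoxicity to Hep-2 cells was measured under the same conditions as the viral CPE assay. It is reported in µg/mL as the 50% inhibitory concentration (IC50).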

[3] = Selectivity index, ratio of IC50 for human Hep2 cells to EC50 for respiratory syncytial virus A2; type: toxicity, cell-based, HEp-2; conditions: for selectivity ratio: Hep2 cells, read-out: Ratio IC50/EC50
Method in brief: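 The selectivity index is IC50/EC50. The IC50 is for Hep-2 cytotoxicity and the EC50 is for RSV A2 CPE inhibition, both in µg/mL from the same CPE assay conditions.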

In the case of `COC(=O)C1=CO[C@@H](O[C@@H]2O[C@H](CO)[C@@H](O)[C@H](O)[C@H]2O)[C@H]2[C@@H]1[C@H](O)C[C@]2(C)OC(C)=O` [BARLERIN], the Activity [1] is reported as “inactive”, the Activity ([2]; human, hep-2) is reported as “Not Active” and the Activity ([3]; hep-2) is reported as “Not Active”.

For `C[C@@H]1O[C@@H](O[C@@H]2[C@@H](O)[C@H](OCCc3ccc(O)c(O)c3)O[C@H](CO)[C@H]2OC(=O)/C=C/c2ccc(O)c(O)c2)[C@H](O)[C@H](O)[C@H]1O` [ACETOSIDE], the IC50 [2] was 76.9 mg/L (≈ 123 µM) and the selectivity ratio [3] was 85.4.

Compound `COC(=O)C1=CO[C@@H](O[C@@H]2O[C@H](CO)[C@@H](O)[C@H](O)[C@H]2O)[C@H]2[C@@H]1[C@H](OC(=O)/C=C\c1ccc(O)cc1)C[C@]2(C)OC(C)=O` has an EC50 [1] of 2.46 mg/L (≈ 4.14 µM), an IC50 [2] of 42 mg/L (≈ 70.6 µM) and a selectivity ratio [3] of 17.

Compound `COC(=O)C1=CO[C@@H](O[C@@H]2O[C@H](CO)[C@@H](O)[C@H](O)[C@H]2O)[C@H]2[C@@H]1[C@H](OC(=O)/C=C/c1ccc(O)cc1)C[C@]2(C)OC(C)=O` has an EC50 [1] of 2.46 mg/L (≈ 4.14 µM), an IC50 [2] of 42 mg/L (≈ 70.6 µM) and a selectivity ratio [3] of 17.
